From PubChem
An excerpt weighted towards active compounds, which were near 3.5% of everything screened.
MrgX1 antagonist – blocks BAM8-22 activation of human MrgX1 receptor. Q96LB2. MRGX1-HEK293 calcium flux, Fluo-4, BAM8-22 antagonism; hits give low values. B-score at 10 µM. hit rate 1.3% among 310,000. AID 588676;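 active means calcium-response B-score plate-corrected more than 3 library SD below zero, starting fluorescence within 5 deviations, no agonist response on first addition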;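 further: peak minus trough fluorescence over baseline after final BAM8-22 challenge near maximal dose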
Target sequence (Q96LB2 whole entry, looked up): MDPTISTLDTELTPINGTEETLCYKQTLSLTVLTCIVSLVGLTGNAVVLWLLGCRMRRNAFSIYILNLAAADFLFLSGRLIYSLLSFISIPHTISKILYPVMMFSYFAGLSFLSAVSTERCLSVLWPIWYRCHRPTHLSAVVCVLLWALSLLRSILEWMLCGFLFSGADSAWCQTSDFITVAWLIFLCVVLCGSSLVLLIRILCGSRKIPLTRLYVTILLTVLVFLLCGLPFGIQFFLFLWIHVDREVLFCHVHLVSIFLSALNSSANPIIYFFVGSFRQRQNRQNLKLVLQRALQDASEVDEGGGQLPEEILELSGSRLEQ
RGS4 inh – inhibitors of human RGS4; P49798; HEK293 M3R/RGS4 inducible, Fluo-4 calcium flux; hits give high values; triggered by carbachol at its EC20; B-score at 10 µM; hit rate 0.45% among 310,000; AID 463165;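 active means B-score, a plate-corrected calcium signal, over three deviations above library mean, with baseline fluorescence within five deviations of library mean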;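 further: RGS4 expression induced by doxycycline in cells with stable M3 receptor; B-score is computed from the integrated fluorescence ratio over baseline after carbachol; higher B-score means a larger calcium signal and so more RGS4 inhibition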
Target sequence (P49798 whole entry, looked up): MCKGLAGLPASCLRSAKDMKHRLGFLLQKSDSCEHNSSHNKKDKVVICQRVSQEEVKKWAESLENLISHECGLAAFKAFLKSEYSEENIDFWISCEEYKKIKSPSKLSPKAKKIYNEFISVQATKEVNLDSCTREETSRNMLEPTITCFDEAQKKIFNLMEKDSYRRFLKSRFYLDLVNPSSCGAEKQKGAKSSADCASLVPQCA
MrgX1 allo act – allosterically activates human MrgX1 receptor signaling | MrgX1-HEK293, Fluo-4 calcium flux, FDSS; hits give high values | AID 588675 | Q96LB2 | B-score at 10 µM | hit rate 0.63% among 310,000;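 active means plate-corrected calcium response at least 3 library SD above typical, normal starting fluorescence, not activating the receptor alone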;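 further: compound read alongside a low EC10 to EC30 dose of BAM8-22 agonist; peak minus trough fluorescence over baseline measured at the second addition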
RGS4 act – potentiators or activators of RGS4. AID 463111. hit rate 0.92% among 310,000. HEK293 M3R/inducible RGS4, carbachol calcium flux Fluo4; hits give low values. B-score at 10 µM;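 active means B-score of the integrated calcium signal more than 4 SD below the library mean, with starting fluorescence not abnormally high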;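 further: negative B-score means reduced calcium response which marks RGS4 activation or potentiation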
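Assay system: Inducible-RGS4 HEK293 cells carrying M3 receptor | Schedule: Compound preincubation 20 min at room temperature before agonist | Signal: Kinetic calcium fluorescence imaging with Fluo4-AM dye, 2 µM | Read-out basis: B score from integrated fluorescence ratio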
MrgX1 ag – human MrgX1 receptor agonism, primary screen; Q96LB2; MrgX1-HEK293 cells, Fluo-4 calcium fluorescence, agonist mode; hits give high values; B-score at 10 µM; hit rate 0.44% among 310,000;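 active means calcium response B-score plate-corrected fluorescence ratio at least 3 library SD, with starting fluorescence B-score inside 5 SD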
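Material: MrgX1-expressing HEK293 cells; input: 15,000 cells per well; doses: test compound given as first of three sequential additions; schedule: overnight plating before 1 h dye loading; technique: Fluo-4 NW calcium-flux fluorescence, kinetic read; evaluation: baseline-normalised fluorescence change ratio, B-scored; control set: plate-wise positive and negative controls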
MrgX1 ant reconf – confirmation of human MrgX1 receptor antagonists; MrgX1-HEK293, BAM8-22 calcium flux, Fluo-4; hits give low values; hit rate 19% among 2,300; shares compounds with MrgX1 antagonist; remaining BAM8-22 calcium response % of control (hits give low values), % at 10 µM;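 active means remaining agonist calcium response no higher than 100% minus 3 SD of agonist-only control wells, with starting fluorescence near control levels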;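 further: agonist BAM8-22 given at a near maximal EC90 to ECmax level; peak minus minimum fluorescence divided by baseline after agonist addition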
HEK293 Ca flux – counter-screen for MrgX1 antagonists: effect in parental HEK293 cells | shares compounds with MrgX1 antagonist | Fluo-4 calcium fluorescence, FDSS | fluorescence ratio F(max-min)/F0 at 10 µM | hit rate 2% among 4,000;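 active means duplicate-averaged calcium fluorescence ratio at least three times the standard deviation of buffer wells, a nonspecific response in parental cells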
HEK293 Ca counter – activity in parental HEK293 cells without MrgX1 | parental HEK293 calcium flux, Fluo-4 fluorescence ratio; hits give high values | fluorescence ratio F(max-min)/F0 at 10 µM | shares compounds with MrgX1 antagonist | hit rate 0.4% among 4,000;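 active means calcium fluorescence ratio, averaged over duplicates, at least 3 SD of the buffer-well ratio, meaning a nonspecific response in receptor-free cells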;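 further: untransfected parental HEK293 lacking MrgX1 used as counterscreen for MrgX1 allosteric activators; fluorescence change taken during the second addition on a kinetic imager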
HEK293 Ca cntr2 – activity in parental HEK293 cells lacking MrgX1 receptor. Fluo-4 calcium fluorescence (FDSS); hits give high values. hit rate 8.7% among 4,000. fluorescence ratio F(max-min)/F0 at 10 µM. shares compounds with MrgX1 antagonist;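 active means calcium fluorescence ratio at least three times the spread of buffer wells, meaning a non-specific response in parental cells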
* hit, by the source's call.

How did O=C(NN1C(=O)C2C3C=CC(C3)C2C1=O)c1ccncc1 (stereo unspecified) do in these assays?
MrgX1 antagonist: inactive; RGS4 inh: inactive; MrgX1 allo act: inactive; RGS4 act: inactive; MrgX1 ag: inactive

What do the screens show for `Nc1nc(Cl)nc2c1ncn2C1CC(O)C(CO)O1` (stereo unspecified)?
MrgX1 antagonist: -5.1*; RGS4 inh: inactive; MrgX1 allo act: inactive; RGS4 act: inactive; MrgX1 ag: inactive; MrgX1 ant reconf: inactive; HEK293 Ca flux: inactive; HEK293 Ca counter: inactive; HEK293 Ca cntr2: inactive

Results for O=C(O)CCNC(=O)C12CC3CC(CC(C3)C1)C2 ?
MrgX1 antagonist: -8.1*; RGS4 inh: inactive; MrgX1 allo act: inactive; RGS4 act: inactive; MrgX1 ag: inactive; MrgX1 ant reconf: inactive; HEK293 Ca flux: inactive; HEK293 Ca counter: inactive; HEK293 Ca cntr2: inactive

Results for COc1cccc(Sc2ccccc2/C=N/NC(N)=O)c1 ?
MrgX1 antagonist: inactive; RGS4 inh: inactive; MrgX1 allo act: inactive; RGS4 act: inactive; MrgX1 ag: inactive

How did COc1ccc(NC(=O)C2CCCN(c3nn4c(=O)cc(C)nc4s3)C2)c(OC)c1 (stereo unspecified) do in these assays?
MrgX1 antagonist: inactive; RGS4 inh: inactive; MrgX1 allo act: inactive; RGS4 act: inactive; MrgX1 ag: inactive

How did C[C@]12CCC[C@H](O1)c1c(cc3c(c1O)C(=O)c1c(O)cc(O)cc1C3=O)O2 do in these assays?
MrgX1 antagonist: -7.6*; RGS4 inh: inactive; MrgX1 allo act: inactive; RGS4 act: inactive; MrgX1 ag: inactive; MrgX1 ant reconf: inactive; HEK293 Ca flux: 0.64*; HEK293 Ca counter: inactive; HEK293 Ca cntr2: inactive

What do the screens show for `CC(=O)c1ccccc1NC(=O)c1ccc2c(c1)NC(=O)C(C)S2` (stereo unspecified)?
MrgX1 antagonist: inactive; RGS4 inh: inactive; MrgX1 allo act: inactive; RGS4 act: inactive; MrgX1 ag: inactive

What do the screens show for `O=C(NC1CCCCC1)C(=S)N1CCOCC1`?
MrgX1 antagonist: -5.4*; RGS4 inh: inactive; MrgX1 allo act: inactive; RGS4 act: inactive; MrgX1 ag: inactive; MrgX1 ant reconf: inactive; HEK293 Ca flux: inactive; HEK293 Ca counter: inactive; HEK293 Ca cntr2: inactive

How did O=C(NCc1ccco1)c1cc(-c2ccccc2)nc2ccccc12 do in these assays?
MrgX1 antagonist: -5.3*; RGS4 inh: inactive; MrgX1 allo act: inactive; RGS4 act: inactive; MrgX1 ag: inactive; MrgX1 ant reconf: inactive; HEK293 Ca flux: inactive; HEK293 Ca counter: inactive; HEK293 Ca cntr2: inactive

How did O=C(NC1CCCCC1)C(c1ccncc1)N(C(=O)c1csnn1)c1ccc(F)cc1 (stereo unspecified) do in these assays?
MrgX1 antagonist: inactive; RGS4 inh: inactive; MrgX1 allo act: inactive; RGS4 act: inactive; MrgX1 ag: inactive

How did COc1ccc2nc(C)cc(NCc3ccc(F)cc3)c2c1 do in these assays?
MrgX1 antagonist: -8.4*; RGS4 inh: inactive; MrgX1 allo act: inactive; RGS4 act: inactive; MrgX1 ag: inactive; MrgX1 ant reconf: inactive; HEK293 Ca flux: inactive; HEK293 Ca counter: inactive; HEK293 Ca cntr2: inactive

What do the screens show for `CCc1ccccc1OCC(=O)Nc1ccc(S(N)(=O)=O)cc1`?
MrgX1 antagonist: inactive; RGS4 inh: inactive; MrgX1 allo act: inactive; RGS4 act: inactive; MrgX1 ag: inactive
